Test results reported in ChEMBL document CHEMBL4627325, “Rational modifications, synthesis and biological evaluation of new potential antivirals for RSV designed to target the M2-1 protein” (Bioorg Med Chem, 2020).

Legend:
[1] = test system: Human orthopneumovirus; test: Antiviral activity against Respiratory syncytial virus B infected in Hep2 cells assessed as reduction in virus-induced cytopathic effect after 5 days by microscopic analysis; format: functional, organism-based; details: HEp-2, 120 h
Method in brief: (§1)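 HEp-2 cells seeded 5×10^3/well in DMEM with 2% heat-inactivated FBS and 1% NEAA, 37°C, 5% CO₂; next day medium replaced with 1:2 serial dilutions of compound (eight concentrations, 0.7-100 μM) and infected with RSV-A Long or RSV-B Wash at moi 0.01 CCID₅₀/cell. CPE scored microscopically (0–5) at day 5; EC₅₀ by logarithmic interpolation as 50% protection; mean of ≥2 independent experiments.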

[2] = Cytotoxicity against human Hep2 cells assessed as reduction in cell viability measured after 5 days by MTS assay; format: cell-based; details: HEp-2 cells
Method in brief: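 Uninfected HEp-2 cultures set up as for the antiviral assay (5×10^3 cells/well, DMEM with 2% FBS and 1% NEAA, 37°C, 5% CO₂) and treated with serial 1:2 compound dilutions; metabolic activity quantified at day 5 by MTS readout to give CC₅₀; mean of ≥2 independent experiments.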

[3] = test system: Human orthopneumovirus; test: Antiviral activity against Respiratory syncytial virus A strain Long infected in Hep2 cells assessed as reduction in virus-induced cytopathic effect after 5 days by microscopic analysis; format: functional, organism-based; details: HEp-2, 120 h; method in brief: as §1

| SMILES | EC50 [1] | EC50 [3] | CC50 at 120 h [2] |
| --- | --- | --- | --- |
| Cc1ccc(CN2CCN(C(=S)SCc3nc4ccccc4s3)CC2)cc1 | 1.32 µM | – | > 100 µM |
| Nc1ccn([C@@H]2O[C@@](CO)(CCl)[C@@H](O)[C@H]2F)c(=O)n1 [ALS-8112] | 2.6 µM | 2.6 µM | > 100 µM |
| Cc1ccc(CN2CCN(C(=S)SCc3nc4ccccc4s3)CC2)c(C)c1 | – | 4.97 µM | > 100 µM |
| CC(C)(C)c1ccc(CN2CCN(C(=S)SCc3nc4ccccc4s3)CC2)cc1 | 2.2 µM | – | 71.7 µM |
| COC(=O)c1ccc(CN2CCN(C(=S)SCc3nc4ccccc4s3)CC2)cc1 | 3.9 µM | 14.8 µM | > 100 µM |
| S=C(SCc1nc2ccccc2s1)N1CCN(c2ccccc2)CC1 | 1.3 µM | 4.4 µM | > 100 µM |
| Fc1ccc(CN2CCN(C(=S)SCc3nc4ccccc4s3)CC2)cc1 | 2.5 µM | 4.4 µM | > 100 µM |
| Cc1cc(C)c(CN2CCN(C(=S)SCc3nc4ccccc4s3)CC2)c(C)c1 | 20.6 µM | 42.2 µM | > 100 µM |
| Cc1ccccc1CN1CCN(C(=S)SCc2nc3ccccc3s2)CC1 | 20.6 µM | 10.4 µM | > 100 µM |
| S=C(SCc1nc2ccccc2s1)N1CCN(Cc2ccccc2)CC1 | 3.9 µM | 8.3 µM | > 100 µM |
| FC(F)(F)c1ccc(CN2CCN(C(=S)SCc3nc4ccccc4s3)CC2)cc1 | – | 3.31 µM | > 100 µM |
| COc1ccc(CN2CCN(C(=S)SCc3nc4ccccc4s3)CC2)cc1 | 3 µM | – | > 100 µM |

The next lines start with results.

| EC50 [1] | EC50 [3] | SMILES | CC50 at 120 h [2] |
| --- | --- | --- | --- |
| 4 µM | 40.8 µM | CCOC(=O)c1ccc(CN2CCN(C(=S)SCc3nc4ccccc4s3)CC2)cc1 | > 100 µM |
| 12.5 µM | 35.3 µM | O=S(=O)(c1ccccc1)N1CCN(C(=S)SCc2nc3ccccc3s2)CC1 | > 100 µM |
| – | 7.7 µM | S=C(SCc1nc2ccccc2s1)N1CCN(CCc2ccccc2)CC1 | > 100 µM |
| 3 µM | 11.8 µM | Cc1cccc(CN2CCN(C(=S)SCc3nc4ccccc4s3)CC2)c1 | > 100 µM |
| 3.8 µM | 3.3 µM | FC(F)(F)c1cccc(CN2CCN(C(=S)SCc3nc4ccccc4s3)CC2)c1 | > 100 µM |
| 24.8 µM | 44.1 µM | O=C(c1ccccc1)N1CCN(C(=S)SCc2nc3ccccc3s2)CC1 | 45 µM |
